Data: PubChem BioAssay AID720543 (The Scripps Research Institute Molecular Screening Center, 2013)
The whole screen tested about 370,000 compounds, of which about 2,000 (0.54%) were called active. Only a selection was taken, and actives are over-represented in it overall. A number with no mark means an inactive call.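 The calls were made as follows: active = inhibition exceeding the mean over every tested compound plus 3 SD (cut at about 30% in these data); inactive = the rest.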

Each molecule was assayed against (Lyso)-N-acylphosphatidylethanolamine lipase (Mus musculus) (UniProt Q8VD66) (assay: mouse ABHD4 hydrolase activity blockers – biochemical, fluorescence polarization, primary screen (AID 720543;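 also: 0% = plate median of compound wells and 100% = S159A mutant with DMSO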)). Conditions: purified mABHD4, FP-Rh probe fluorescence polarization; at 8.92 µM; active compounds read high.
Chain of (Lyso)-N-acylphosphatidylethanolamine lipase (Mus musculus) (Q8VD66 whole entry, looked up): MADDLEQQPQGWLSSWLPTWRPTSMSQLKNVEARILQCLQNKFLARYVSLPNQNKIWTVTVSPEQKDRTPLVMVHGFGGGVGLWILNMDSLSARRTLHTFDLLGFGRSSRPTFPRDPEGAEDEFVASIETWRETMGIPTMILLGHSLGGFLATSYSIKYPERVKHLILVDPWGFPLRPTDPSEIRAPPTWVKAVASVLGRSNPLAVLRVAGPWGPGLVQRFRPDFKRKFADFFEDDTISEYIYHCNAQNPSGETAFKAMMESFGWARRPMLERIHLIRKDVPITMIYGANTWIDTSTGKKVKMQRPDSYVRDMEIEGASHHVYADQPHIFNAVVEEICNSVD
In short: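 Material: mouse ABHD4 enzyme, wild type; Benchmarks: S159A mutant high control, sample median low control; Buffer or medium: HEPES pH 7.0, NaCl, Pluronic buffer; Signal: fluorescence polarization; Read-out: percent inhibition of probe binding, normalized to plate controls; Timing: pre-incubation 45 min, probe exposure 60 min, at 25 °C; Dosing: 8.92 µM, single dose.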
Work on `CCCC(=O)N1CCC1(C)C(=O)NS(=O)(=O)c1ccc(Cl)cc1` (configuration not stated) yielded an inhibition of -1.74%.
`CCOC(=O)c1cc(-c2sc(NC(=O)c3ccccc3)nc2C)n(-c2ccc(Br)cc2)n1` showed an inhibition of 1.18%.
`CN(C)CC(=O)N[C@@H]1C[C@@H]2O[C@H](CO)CC[C@@H]2O[C@@H]1CCc1ccc(C#Cc2ccccc2)cc1` was tested, and the inhibition was 3.38%.
Work on `CC(NC(=O)C1CCCN(S(=O)(=O)c2ccc(-n3cnnn3)cc2)C1)c1ccc(F)cc1` (configuration not stated) yielded an inhibition of -0.78%.
Work on `Clc1ccc2nc(CSc3ccccc3)cn2c1` yielded an inhibition of 0.19%.
`O=S(=O)(/N=C(/Nc1ccccc1)c1ccccc1)c1cccs1` was tested, and the inhibition was 1.09%.
`COc1ccc(-n2c(SCC(=O)Nc3ccc4cn[nH]c4c3)nnc2-c2cccnc2)cc1` gave an inhibition of 0.5%.
In the case of `CCN(CC(=O)NCc1cccs1)C(=O)c1cccc(S(=O)(=O)Nc2ccccc2OC)c1`, the inhibition is reported as -5.42%.
`O=c1[nH]c2ccccc2n2c(-c3ccccc3)nnc12` was tested, and the inhibition was 43.1% (active).
`Cc1cccc(C)c1NC(=O)CS(=O)CC(=O)N1CCN(c2ccccc2)CC1` (configuration not stated) gave an inhibition of -7.61%.
`Cc1ccc(NS(=O)(=O)c2ccc3c(c2)n(C)c(=O)c(=O)n3C)c(C)c1` showed an inhibition of -1.8%.
Work on `COC(=O)c1cc(N2CCNCC2)nc2ccccc12` yielded an inhibition of 1.72%.
`COc1ccc2nc(Nc3nc4ccc(NC(C)=O)cc4s3)sc2c1` was tested, and the inhibition was 37.7% (active).
For `CCN(CC)CCCC(C)n1c2nc(=O)[nH]c(=O)c-2nc2cc(Cl)ccc21` (configuration not stated), the inhibition was 29.5% (active).
`C=CCN(Cc1ccc2c(c1)OCO2)C(C#CC1CC1)C(C)(C)C` (configuration not stated) gave an inhibition of 7.34%.
For `COC(=O)[C@]12C[C@H](CC(=O)NCCc3ccccc3OC)C(=O)N(Cc3ccco3)C1=C[C@H](C(C)C)O[C@@H]2C1CC1`, the inhibition was -4.62%.
`COCCCNC(=O)C[C@H]1C[C@@]2(C(=O)OC)C(=C[C@H](C(C)(C)C)O[C@@H]2C)N(Cc2ccc3c(c2)OCO3)C1=O` gave an inhibition of 1.21%.
Work on `CC(=O)N(c1ccc2oc(=O)sc2c1)S(=O)(=O)c1ccc(C)cc1` yielded an inhibition of 7.97%.
In the case of `O=C(N/N=C/c1cccc([N+](=O)[O-])c1)C1CC(=O)N(c2ccc(Br)cc2)C1` (configuration not stated), the inhibition is reported as -2.95%.
For `CCOc1ccc2nc(NCCNC(=O)C(C)(C)C)c(C)cc2c1`, the inhibition was -2.62%.
With `O=C(Nc1ccc(Br)cc1)OCCN1C(=O)CCC12CCC(c1ccccc1)CC2` (configuration not stated) the inhibition was 0.58%.
In the case of `CC(C)(C)OC(=O)NCCc1ccccc1/C=C/S(=O)(=O)NCc1ccc(F)cc1`, the inhibition is reported as 14.8%.
In the case of `CSc1ccc(C=Nn2c(-c3ccc(F)cc3)n[nH]c2=S)cc1`, the inhibition is reported as 0.61%.
In the case of `COC(=O)c1[nH]c2ccc(Br)cc2c1NC(=O)Oc1ccccc1`, the inhibition is reported as -1.15%.
With `CCCNC(=O)Nc1ccc2c(c1)C(=O)N(C)[C@H]1CC[C@H](CC(=O)NCC3CCCCC3)O[C@@H]1CO2` the inhibition was 12.2%.
In the case of `Cc1cccc(C2C3=C(CCCC3=O)N=C3c4ccccc4C(=O)C32)c1` (configuration not stated), the inhibition is reported as 25.7%.
`CC(=O)c1ccc(S(=O)(=O)NCC2CCN(C(=O)C(=O)c3cccs3)CC2)cc1` gave an inhibition of -4.2%.
For `CCOc1c(Br)cc(/C=C2\C(=O)N(CCC#N)N=C2C)cc1OC`, the inhibition was -10.7%.
In the case of `Cc1ccc(S(=O)(=O)N[C@H](CO)C(C)C)cc1`, the inhibition is reported as -3.46%.
In the case of `N#Cc1ccc(OC[C@@H](O)CN2CCC(C(O)(c3ccccc3)c3ccccc3)CC2)c(F)c1`, the inhibition is reported as 3.13%.
`CCn1c(SCC(=O)Nc2cccc(F)c2)nnc1-c1cc2cc(Br)ccc2o1` showed an inhibition of -4.13%.
For `COC(=O)C[C@@H]1CC[C@H]2[C@@H](COc3ccc(NS(=O)(=O)CC(F)(F)F)cc3C(=O)N2C)O1`, the inhibition was 10.4%.
With `Nc1nc2c(ncn2[C@@H]2O[C@H](C(=O)N[C@@H](Cc3ccccc3)C(=O)NCc3ccccc3)[C@@H](O)[C@H]2O)c(=O)[nH]1` the inhibition was 1.72%.
For `COC(=O)c1oc2ccc(Br)cc2c1NC(C)=O`, the inhibition was 40.3% (active).
For `COc1ccc(-c2ccccc2C2Cc3nnccc3CN2C(=O)Nc2ccccc2)cc1` (configuration not stated), the inhibition was -13%.
`Cc1oc2cc(Br)c(O)c(Br)c2c1C(=O)c1ccccc1` was tested, and the inhibition was 44.9% (active).
For `COc1ccc(-n2c(SCC(=O)NC3CCCC3)nnc2-c2ccncc2)cc1`, the inhibition was 3.8%.
In the case of `Nc1[nH]c(C(=O)c2ccccc2)c(-c2ccc(Br)cc2)c1C(=O)NC1CC1`, the inhibition is reported as 1.95%.
`Oc1ccc(N=Cc2c(O)ccc3ccccc23)cc1` was tested, and the inhibition was 51.1% (active).
`CCc1ccc(-c2nn(-c3ccccc3)cc2CSC(=N)N)cc1` was tested, and the inhibition was 52.2% (active).
With `CC(C)(C)NC(=O)C(c1cccnc1)N(C(=O)c1cnco1)c1ccc(C(C)(C)C)cc1` (configuration not stated) the inhibition was -5.63%.
`OCCNc1nc(Nc2ccc(Cl)c(Cl)c2)nc2ccccc12` was tested, and the inhibition was 39.5% (active).
`O=C(CCCc1ccccc1)NCc1ccccc1` gave an inhibition of -1.11%.
`COCCCn1c(SCC(=O)Nc2oc(C)c3c(C)n[nH]c(=O)c23)nc2sc3c(c2c1=O)CCC3` was tested, and the inhibition was -0.16%.
For `OC(c1ccccc1)(c1ccccc1)C1CCN(CCCOc2ccc(-c3ccsc3)cc2)CC1`, the inhibition was 13.8%.
For `Cc1nc2cc(C(F)(F)F)ccc2n1CCNc1nc(-c2cc(Cl)c(N)c(Cl)c2)cs1`, the inhibition was 5.15%.
In the case of `CN(C)c1ccc(N/C=C/C(=O)C(F)(F)F)cc1`, the inhibition is reported as 49.4% (active).
In the case of `Cn1c(SCC(=O)N2CCOCC2)nnc1-c1ccc(NC(=O)c2ccccc2F)cc1`, the inhibition is reported as 1.97%.
In the case of `N#C/C(=C\c1ccc(O)c(O)c1)C(=O)NCc1ccccc1`, the inhibition is reported as 47% (active).
In the case of `Cc1cc(NS(=O)(=O)c2ccc(NC(=O)CSc3nnc(SCc4ccc(F)cc4)s3)cc2)nc(C)n1`, the inhibition is reported as -21.5%.
Work on `Oc1ccc(N2CCN(C(=S)NCc3ccccc3)CC2)cc1` yielded an inhibition of 14.8%.
In the case of `COc1ccc([C@H]2OC(=O)C[C@H]2C(=O)N2CCN(c3ccccc3F)CC2)cc1OC`, the inhibition is reported as 0.9%.
`CCOC(=O)C1CCN(C(=O)C(C)(C)NC(=O)Nc2ccc(F)c(F)c2)CC1` gave an inhibition of -6.47%.
In the case of `Cc1cccc(-n2cnc(C(=O)Nc3cccnc3)c2)n1`, the inhibition is reported as -2.09%.
`COC(=O)C1CN(CC(C)C)CCS(=O)(=O)N1Cc1ccc(C)cc1` (configuration not stated) gave an inhibition of 2.37%.
In the case of `Cc1ccc(NC(=O)Cc2nc(COC(=O)C(C)NS(=O)(=O)c3ccc(C)cc3)cs2)cc1` (configuration not stated), the inhibition is reported as 30% (active).
`COc1ccc(Cn2ccc3ccc(-c4ccc5ccn(Cc6ccccc6C)c5c4)cc32)cc1` gave an inhibition of 7.66%.
`O=C(NNC(=S)Nc1ccccc1)c1cccc(S(=O)(=O)N2CCOCC2)c1` gave an inhibition of 1.73%.
Molecule `Brc1c(CSc2nncc3ccccc23)nc2ccccn12` has an inhibition of -3.21%.
Molecule `c1csc(-c2nnc(COc3ccc4c(c3)OCO4)o2)c1` has an inhibition of 2.17%.
`Cc1ccc2c(C)c(C(=O)N(C)CCC3CCCCO3)oc2c1C` (configuration not stated) gave an inhibition of 2.89%.
`Cc1ccc(F)cc1NC(=O)c1cccc(N(C)C)c1` gave an inhibition of -2.26%.
`CC(C)CNS(=O)(=O)CC1NCCc2ccccc21` (configuration not stated) gave an inhibition of 3.38%.
`O=C(OCC#CCSc1nnc(-c2ccco2)o1)c1ccc(F)cc1` gave an inhibition of -9.72%.
For `CC(c1c[nH]c2ccccc12)c1c(-c2ccccc2)n(C)c2ccccc12` (configuration not stated), the inhibition was -21.7%.
Molecule `CC1CN(/C=C/C(=O)C(F)(F)F)CC(C)O1` (configuration not stated) has an inhibition of -3.37%.
Work on `CCOC(=O)c1csc(NC(=O)C2CCCN(S(=O)(=O)c3ccc(Cl)s3)C2)n1` (configuration not stated) yielded an inhibition of -51.6%.
`Cc1cc2nc(-c3ccco3)c(Cc3cccc(F)c3)n2c(C)c1Br` gave an inhibition of 10.5%.
`CC(=O)Nc1nc2ncccn2c1-c1ccc(C(F)(F)F)cc1` gave an inhibition of 5.78%.
With `O=C(C1CCCO1)N1CCN(S(=O)(=O)c2ccc(Br)cc2)CC1` (configuration not stated) the inhibition was 1.47%.
`Cc1ccccc1CS(=O)(=O)Cc1ccc(C(=O)Nc2ccc(Cl)cc2)o1` gave an inhibition of 1.54%.
With `O=C(O)c1ccccc1/C=N/Nc1ccc(S(=O)(=O)Nc2ccc(Cl)cc2)cc1[N+](=O)[O-]` the inhibition was 43.8% (active).
With `Cc1cccc(N2CCN(Cc3nc(C4CC4)no3)CC2)n1` the inhibition was 53.8% (active).
In the case of `CC(=O)Oc1ccc(N(C(C)=O)S(=O)(=O)c2ccc3ccccc3c2)cc1Br`, the inhibition is reported as 32.3% (active).
`Cc1ccc(C)c(NC(=O)NNC(=O)c2ccc3ccccc3c2O)c1` was tested, and the inhibition was 8.45%.
`Cc1noc(C)c1C(=O)N(CC(=O)NC1CCCC1)Cc1ccccc1F` was tested, and the inhibition was 8.87%.
`CCN1C(=O)/C(=C\N2CCOCC2)SC1=S` showed an inhibition of 9.79%.
